Reference: ChEMBL document CHEMBL1122810 (J Med Chem, 1984)
pIC50: −log10 of the molar value. One block for each compound: values may come before it.

How the values were obtained:
H35R0.3 [1] = experiment: Growth inhibition of H35R0.3 cell lines; type: functional, cell-based; conditions: Rattus norvegicus
Method in brief: (§1)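 H35 rat hepatoma cells and the transport-defective H35R0.3 subline, which has normal DHFR content, were incubated with drug for 72 h, and the IC50 was determined.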

H35 [2] = experiment: Growth inhibition of H35 cell lines; type: functional, cell-based; conditions: Rattus norvegicus; method in brief: as §1
L1210 [3] = experiment: Growth inhibition of L1210 cell lines; type: functional, cell-based; conditions: Mus musculus
Method in brief: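 L1210 murine leukemia cells were incubated with drug in culture for 48 h. Percent cell growth relative to untreated controls was plotted against concentration to obtain the IC50.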

Mus musculus [4] = experiment: Inoculation of 10 e5 L1210 cells, ip, on day 0, & treatment was started on day 1 with the administration of the compound, ip, in groups of five B6D2F1J male mice at dose 0.5 mg/kg; type: functional
Mus musculus [5] = experiment: Inoculation of 10 e5 L1210 cells, ip, on day 0, & treatment was started on day1 with the administration of the compound, ip, in groups of five B6D2F1J male mice at dose 1 mg/kg; type: functional
Method in brief: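 Male B6D2F1J mice, five per group, received 10^5 L1210 cells ip on day 0. From day 1, drug in sterile 0.9% NaCl was injected ip twice daily on days 1–4 and 7–10, with one double dose on each of days 5 and 6. […]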

Mus musculus [6] = experiment: Inoculation of 10 e5 L1210 cells, ip, on day 0, & treatment was started on day1 with the administration of the compound, ip, in groups of five B6D2F1J male mice at dose 0.5 mg/kg
Mus musculus [7] = experiment: Inoculation of 10 e5 L1210 cells, ip, on day 0, & treatment was started on day 1 with the administration of the compound, ip, in groups of five B6D2F1J male mice at dose 1.0 mg/kg; T=19; C=9; type: functional
Mus musculus [8] = experiment: Inoculation of 10 e5 L1210 cells, ip, on day 0, & treatment was started on day 1 with the administration of the compound, ip, in groups of five B6D2F1J male mice at dose 0.5 mg/kg; T =18; C=9; type: functional
Mus musculus [9] = experiment: Inoculation of 10 e5 L1210 cells, ip, on day 0, & treatment was started on day 1 with the administration of the compound, ip, in groups of five B6D2F1J male mice at dose 0.5 mg/kg; 14-20; type: functional
Method in brief: (§2)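 Vehicle sterile 0.9% NaCl, ip. Dosing on days 1-10: twice daily on days 1-4 and 7-10, once daily on days 5 and 6 with a double dose given on those days. Endpoint is increase in life span (ILS) versus untreated controls. Doses are also stated as MTX-equivalent doses rounded to the nearest mg/kg.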

Mus musculus [10] = experiment: Inoculation of 10 e5 L1210 cells, ip, on day 0, & treatment was started on day 1 with the administration of the compound, ip, in groups of five B6D2F1J male mice at dose 1.0 mg/kg; 17-22; type: functional; method in brief: as §2
Mus musculus [11] = experiment: Inoculation of 10 e5 L1210 cells, ip, on day 0, & treatment was started on day 1 with the administration of the compound, ip, in groups of five B6D2F1J male mice at dose 1.0 mg/kg
Dihydrofolate reductase = biological target: T1, Dihydrofolate reductase (Mus musculus, UniProt P00375); experiment: Inhibitory activity towards dihydrofolate reductase in L1210 murine leukemia cell lines; type: cell-based
T1 sequence (P00375 whole entry): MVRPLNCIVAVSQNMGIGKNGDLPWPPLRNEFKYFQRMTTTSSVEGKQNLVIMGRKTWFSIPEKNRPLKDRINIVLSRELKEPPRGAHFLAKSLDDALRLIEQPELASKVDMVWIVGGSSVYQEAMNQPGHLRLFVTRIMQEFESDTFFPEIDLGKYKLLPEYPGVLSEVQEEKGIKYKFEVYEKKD

H35R0.3 [12] = experiment: (§3) Cytotoxic activity with respect to methotrexate; type: functional, Rattus norvegicus
H35 [13] = experiment: as §3; type: functional, Rattus norvegicus
L1210 [14] = experiment: as §3; type: functional, Mus musculus
Mus musculus [15] = experiment: Inoculation of 10 e5 L1210 cells, ip, on day 0, & treatment was started on day 1 with the administration of the compound, ip, in groups of five B6D2F1J male mice at dose 10 mg/kg; type: functional
Mus musculus [16] = experiment: Inoculation of 10 e5 L1210 cells, ip, on day 0, & treatment was started on day 1 with the administration of the compound, ip, in groups of five B6D2F1J male mice at dose 20 mg/kg; type: functional
Mus musculus [17] = experiment: Inoculation of 10 e5 L1210 cells, ip, on day 0, & treatment was started on day 1 with the administration of the compound, ip, in groups of five B6D2F1J male mice at dose 40 mg/kg; type: functional

Structure (SMILES): CN(Cc1cnc2nc(N)nc(N)c2n1)c1ccc(C(=O)N[C@@H](CCC(=O)O)C(=O)O)cc1 [METHOTREXATE]
pIC50 (H35R0.3 [1]): 5.74
pIC50 (H35 [2]): 8.00
pIC50 (L1210 [3]): 7.62
7-day weight change (Mus musculus [4]): 0%
7-day weight change (Mus musculus [5]): -9%
ILS at 0.5 mg/kg (Mus musculus [6]): 100%
median survival (days) (Mus musculus [7]): 19
median survival (days) (Mus musculus [8]): 18
Survival range (Mus musculus [9]): 20
Survival range (Mus musculus [10]): 22
ILS at 1 mg/kg (Mus musculus [11]): 111%

pIC50 (Dihydrofolate reductase): 7.06
pIC50 (L1210 [3]): 6.12
Structure (SMILES): CN(Cc1cnc2nc(N)nc(N)c2n1)c1ccc(C(=O)NC(CCC(=O)NCCCCC(N)C(=O)O)C(=O)O)cc1 (stereo unspecified)
pIC50 (H35R0.3 [1]): 5.22
pIC50 (H35 [2]): 6.40
Relative activity (H35R0.3 [12]): 0.3
Relative activity (H35 [13]): 0.025
Relative activity (L1210 [14]): 0.032
7-day weight change (Mus musculus [15]): 11%
7-day weight change (Mus musculus [16]): 5%
7-day weight change (Mus musculus [17]): 2%
